# Laboratory results as given in PubChem BioAssay AID624038 (The Scripps Research Institute Molecular Screening Center, 2012).
# Screen size: about 360,000 compounds; about 1,100 (0.31%) were called active. Only a selection was taken, and actives are over-represented in it overall. A number with no mark means an inactive call.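 The calls were made as follows: active = activation above the run cutoff, the mean activation of all test compounds plus 3 SD (cut at about 18% in these data); inactive = the rest.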
# Target: Muscarinic acetylcholine receptor M5 (Homo sapiens) (UniProt P08912)
# Sequence (P08912 whole entry, looked up): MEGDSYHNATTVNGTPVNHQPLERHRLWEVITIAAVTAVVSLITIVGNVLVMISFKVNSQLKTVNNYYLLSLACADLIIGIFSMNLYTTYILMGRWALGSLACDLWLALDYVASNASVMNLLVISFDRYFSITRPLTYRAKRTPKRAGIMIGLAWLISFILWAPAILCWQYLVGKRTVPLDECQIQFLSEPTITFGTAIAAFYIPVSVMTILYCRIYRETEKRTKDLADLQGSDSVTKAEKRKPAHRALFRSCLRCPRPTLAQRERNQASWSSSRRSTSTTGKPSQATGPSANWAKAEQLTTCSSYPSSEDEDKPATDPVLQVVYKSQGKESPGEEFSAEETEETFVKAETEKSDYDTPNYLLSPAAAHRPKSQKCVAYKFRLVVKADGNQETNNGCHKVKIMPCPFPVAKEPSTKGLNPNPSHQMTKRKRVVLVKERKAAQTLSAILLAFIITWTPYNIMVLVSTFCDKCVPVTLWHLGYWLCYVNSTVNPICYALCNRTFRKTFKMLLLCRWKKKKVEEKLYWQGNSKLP
# Assay: CHRM5 PAMs potentiating acetylcholine calcium signal – CHO-K1 cells, Fluo-8 calcium fluorescence, primary screen (AID 624038)
# Settings: CHO-K1 hM5, Fluo-8 calcium, ACh EC20 PAM; at 3 µM; hits give high values; 0% = ACh EC20, 100% = ACh EC100
# How it was run: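 Assay system: CHO-K1 hM5 cells. Also added: acetylcholine at EC20 concentration, added after compound. Dosing: 3 µM, single dose. Times: compound preincubation 140 s before EC20 acetylcholine addition. Signal: Fluo-8 calcium fluorescence. Measure: % activation relative to EC20 and EC100 ACh responses. Repeats: singlicate, one well per test compound.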
row,SMILES,activation
1,Cc1ccc(C)c(N2CCN(C(=O)CCc3nc(-c4cccc(C(F)(F)F)c4)no3)CC2)c1,-0.63%
2,O=C(Cn1[nH]c(=O)c2ccccc2c1=O)Nc1cccc(-c2nnc3n2CCCCC3)c1,22.3% (active)
3,CCOC(=O)CC1(NC(=O)c2cc(COc3cncc(Cl)c3)on2)CCCCC1,-12.1%
4,CCC1CCCCN1CCNS(=O)(=O)c1ccc2c(c1)CCN2C(C)=O (stereo not drawn),2.47%
5,CN(Cc1ccccc1)C(=O)[C@@H]1CCCN1C(=O)[C@@H]1CCCN1C(=O)c1c(F)cccc1F,-3.49%
6,Cc1ccc(C)c(OCc2cc(C(=O)N3CCN(c4cnccn4)CC3)no2)c1,-8.08%
7,CSc1ncc(C(=O)NCCCc2ccccc2)c(C)n1,-2.95%
8,CCC(C(=O)N1CCN(S(=O)(=O)c2sc(C(=O)O)c(C)c2C(=O)O)CC1)c1ccccc1 (stereo not drawn),5.73%
9,O=C(CCC(=O)n1ncc2ccccc21)NCc1ccccc1Cl,-1.46%
10,CC(C)Cn1c(=O)c2ccccc2n2c(CCC(=O)NCc3ccccn3)nnc12,-4.54%
11,CCCCNC(=O)c1ccccc1NC(=O)c1ccccc1N(C)S(C)(=O)=O,21.6% (active)
12,CSc1ncc(Sc2ccccc2)c(C(=O)O)n1,23.2% (active)
13,Cc1cc(C)nc(-n2nc(C)cc2NC(=O)c2ccc(F)cc2F)n1,3.36%
14,COc1ccc(C2=NN(C(=O)CSc3nnnn3C)C(c3ccco3)C2)cc1 (stereo not drawn),8.48%
15,Cc1ccc(NC(=O)Cn2cnc3c(OCc4ccccc4)ncnc32)cc1C,1.1%
16,C=CCN1C(=O)C(O)(CC(=O)c2ccc(Cl)cc2)c2ccccc21 (stereo not drawn),12.2%
17,N#Cc1c(-c2ccccc2)c(-c2ccccc2)n[nH]c1=O,20.6% (active)
18,C[C@H]1COC(=O)[C@H](CC(=O)OC(C)(C)C)C/C=C\C[C@@H](CC(=O)N[C@H](CO)Cc2ccccc2)C(=O)N1,20.5% (active)
19,CCCCOP(=O)(c1ccc(N(C)C)cc1)C(O)c1cc(OC)ccc1OC (stereo not drawn),4.18%
20,Cc1cccc(N(C(=O)Cc2cccs2)C(C(=O)NC2CCCC2)c2ccsc2)c1 (stereo not drawn),-1.6%
21,FC(F)(F)c1ccnc(Oc2ccc(C3=NCCS3)cc2)c1,-0.95%
22,Cc1ccc(C(=O)NC(C)c2ccccc2)cc1Br (stereo not drawn),-0.29%
23,O=C(O)c1n[nH]nc1-c1ccccc1,3.89%
24,CSCC(=O)N1CCCC(C(=O)c2cc(F)ccc2F)C1 (stereo not drawn),-4.39%

row,SMILES,activation
1,Cc1ccc(Br)c(NS(=O)(=O)c2cccc(C(=O)N3CCNC(=O)C3)c2)c1,-1.57%
2,CCN(Cc1ccccc1)S(=O)(=O)c1cc2c3c(c1)CCN3C(=O)CC2,3.77%
3,O=C(CNC(=O)COc1ccccc1)NCCc1ccccn1,-11%
4,O=C(NCc1nnc(SCC(=O)N2CCCc3ccccc32)o1)c1ccccc1F,22.5% (active)
5,Cc1ccc(C(c2sc3nc(C)nn3c2O)N2CCN(c3ccccc3)CC2)cc1 (stereo not drawn),5.14%
6,CCOc1ccc(NC(=O)CN(C)C(=O)CCSc2ccc(F)cc2)cc1OCC,-1.87%
7,OC[C@H]1O[C@@H](c2nc(-c3nc(-c4ccc(F)cc4)no3)cs2)[C@H](O)[C@@H](O)[C@H]1O,-2.26%
8,Cc1ccc(S(=O)(=O)N(C)C)cc1NC(=O)/C=C/c1cccs1,-1.18%
9,O=C(CN1C(=O)NC(Cc2ccccc2)(Cc2ccccc2)C1=O)NCC1CCCCC1,-4.45%
10,CCOC(=O)CNC(=O)/C=C/c1c(Cl)cccc1Cl,20.4% (active)
11,COc1ccc(Br)cc1CN1CCN(C(=O)c2cccc(OC)c2OC)CC1,2.23%
12,O=C(Nc1ccc(Cl)cn1)Nc1cccs1,29.7% (active)
13,Cc1noc(/C=C/c2ccco2)c1S(=O)(=O)N1CCC(C(=O)N2CCc3ccccc32)CC1,-9.2%
14,Cn1ncc2c(NNC(=O)Cc3cccc4ccccc34)ncnc21,6.42%
15,Cc1c(Cl)cccc1NC(=O)CC1SC(=NCC2CCCO2)NC1=O (stereo not drawn),-3.09%
16,CCCc1ccc(C(=O)[C@@H]2[C@@H](C(C)=O)N3c4ccc(F)cc4C=C[C@@H]3[C@@]23C(=O)Nc2ccccc23)cc1,25.3% (active)
17,CCOc1ccc(C(=O)NC2CCN(C(=O)Nc3ccccc3OC)CC2)cc1,19.6% (active)
18,CN1C2CCC1CC(NC(=O)c1ccc([N+](=O)[O-])cc1)C2 (stereo not drawn),0.81%
19,CC(=O)NC(c1ccccc1)c1nc(-c2cccc(C(C)C)c2)cs1 (stereo not drawn),-1.15%
20,Cc1ccc(C(=O)NC2CCN(C(=O)Nc3ccccc3Cl)CC2)cc1,-7.16%
21,CCC(NC(=O)c1ccccc1NC(=O)c1ccccc1)C(=O)NNC(=O)CSc1nc2ccccc2o1 (stereo not drawn),-8.71%
22,CCN(Cc1ccccc1)C(=O)Cc1ccc(OC)c(S(=O)(=O)N2CCOCC2)c1,0.97%
23,Cc1cc(C)n(-c2cc(Oc3ccccc3)ncn2)n1,34.2% (active)
24,O=C(Nc1cc(S(=O)(=O)N2CCOCC2)ccc1OCC(F)(F)F)c1ccc(N2CCCC2=O)cc1,-1.35%

row,SMILES,activation
1,CCOc1cc(C(C(=O)NCC2CCCO2)N(C(=O)Cn2nnc3ccccc32)c2cccc(OC)c2)ccc1O (stereo not drawn),19% (active)
2,CCOC(=O)/C(=N\Nc1ccccc1Cl)N(C)C1CCS(=O)(=O)C1 (stereo not drawn),-8.17%
3,Cc1nc2sc(C(c3ccco3)N3CCOCC3)c(O)n2n1 (stereo not drawn),20.1% (active)
4,O=C(COC(=O)/C=C/c1ccc(OC(F)F)cc1)NC1CCCCC1,-3.38%
5,COc1ccccc1-c1n[nH]nc1C1=CC(=O)CC(C)(C)C1,-0.48%
6,CCSc1nc2sc3c(c2c(=O)n1-c1ccc(C)cc1)CCN(C)C3,-1.06%
7,O=C(NCc1ccco1)c1cccc(-c2ccc3nncn3c2)c1,-4.68%
8,Cc1nn(Cc2ccc(Cl)c(Cl)c2)c(C)c1NC(=O)c1cc(C2CC2)on1,-11.4%
9,Cc1ccc(S(=O)(=O)N(Cc2ccccc2)c2ccccn2)cc1[N+](=O)[O-],-10.1%
10,Cc1cc(C)c2nc(N(CCN(C)C)C(=O)/C=C/c3cccs3)sc2c1,18.8% (active)
11,CCCNC(=O)COc1coc(CN2CCN(Cc3ccccc3)CC2)cc1=O,-3.51%
12,O=C(COC(=O)c1ccco1)Nc1ccc(Cl)cn1,4.61%
13,COc1ccc(OCc2cccc(C(=O)N3CCCC3)c2)cc1,19.1% (active)
14,CN(C)CCCN1C(=O)CSC1c1ccc([N+](=O)[O-])cc1 (stereo not drawn),8.84%
15,CC(NC(=O)C(=O)N/N=C/c1ccc(Cl)cc1)c1ccccc1 (stereo not drawn),-5.3%
16,Cc1ccc(-c2cccc([C@H]3[C@@H]4C=CC[C@@H](C)[C@@H]4C(=O)N3Cc3ccccc3)c2)cc1,-3.69%
17,COC(=O)CN(C(=S)Nc1ccc(Cl)cc1)C1CC(=O)N(c2ccc(OC)cc2)C1=O (stereo not drawn),-18.4%
18,O=S(=O)(NCCc1ccncc1)c1ccccc1,8.02%
19,O=C(/C=C/c1c(F)cccc1Cl)Nc1nn[nH]n1,-6.11%
20,O=C(Cc1ccccc1Cl)N1CCN(c2ccccn2)CC1,-0.15%
21,COC(=O)c1ccc(Oc2nc(NC(C)C)nc(SC)n2)cc1,2.31%
22,COCCCNCC(=O)Nc1sc(C)c(C)c1C(=O)OC,12.8%
23,COC(=O)Cc1nc2c(N)nc(N)nc2[nH]c1=O,5.33%
24,CCCc1nc(N)nc2c1C(=O)CC(C)(C)C2,3.62%

row,SMILES,activation
1,COCCCNC(=O)C1CC(=O)N(c2ccc(C)cc2)C1 (stereo not drawn),-2.16%
2,CCC(C(=O)NCc1ccc(OC)cc1)n1nc(C)n2c(cc3occc32)c1=O (stereo not drawn),18.4% (active)
3,COc1cccc(OC)c1C(=O)Nc1ccc(N2CCCCC2)cc1,20.9% (active)
4,Cc1ccccc1N(C(=O)CNC(=O)c1cccs1)C(C(=O)NC1CCCC1)c1ccncc1 (stereo not drawn),5.18%
5,COc1ccccc1C(=O)Nc1ccc(OCC(=O)N2CCCCC2)cc1,1%
6,Cc1cccn2c(=O)c3cc(C#N)c(=O)n(CCCN4CCOCC4)c3nc12,-0.36%
7,C=CCN1C(=O)c2ccc(C(=O)N3CCC(C(=O)OCC)CC3)cc2C1=O,44.4% (active)
8,COc1cc(C(=O)NC2CCN(C)CC2)ccc1Nc1ncc2c(n1)N(C1CCC(O)CC1)CCC(=O)N2C (stereo not drawn),-2.26%
9,CCOC(=O)[C@H]1Nc2ccc(Cl)cc2[C@@H]2[C@H]1C1CC(c3ccccc31)N2C(=O)OCc1ccccc1 (stereo partly drawn),-15.8%
10,Cc1ccc(C2SCC(=O)N2c2ccccc2)cc1 (stereo not drawn),13.5%
11,C[C@H]1CC[C@]2(O[C@@H](CCO)C[C@@H](O)[C@@H]2O)O1,5.16%
12,COc1ccc(NC(=O)CC(NC(C)c2ccccc2)C(=O)O)cc1 (stereo not drawn),-1.9%
13,CC(=O)N1CC[n+]2c(-c3ccc([N+](=O)[O-])cc3)csc21,20% (active)
14,O=C(O)c1ccc(COCC(F)(F)F)cc1,-0.76%
15,Cc1nn(Cc2ccc(F)cc2)c(C)c1NC(=O)c1noc2c1CCc1ccccc1-2,-7.62%
16,Cc1cc(NS(=O)(=O)c2ccc(NC(=O)c3cccc(OC(F)F)c3)cc2)nc(C)n1,1.34%
17,COc1ccc(C(C(=O)NC2CCCCC2)N(C(=O)CCl)c2ccccc2Cl)cc1 (stereo not drawn),28.1% (active)
18,CSc1ccc(C(=O)C2CCCN(C(=O)c3ccc(C)nc3)C2)cc1 (stereo not drawn),-1.27%
19,NC(=O)C1=C[C@@H](c2ccc3c(c2)OCO3)C[C@@H](OCCCCO)O1,-3.38%
20,CCN(CC)C(=O)CSc1nnc(CNc2ccc(F)cc2)n1Cc1ccco1,26.3% (active)
21,COc1ccc(COC(=O)N/N=C(\C)CC(=O)Nc2ccc(Cl)cc2)cc1,-3.42%
